Test results: ChEMBL document CHEMBL2150863, “Synthesis pharmacological evaluation and docking studies of pyrimidine derivatives” (Eur J Med Chem, 2012)
Values after ≈ are worked out from the molar mass of the structure shown.

Assays:
Rattus norvegicus [1] = assay: Antiinflammatory activity in rat assessed as inhibition of carrageenan-induced paw edema at 10 mg/kg, po administered 30 mins prior to carrageenan-challenge after 2 hrs relative to vehicle-treated control; format: functional
Method in brief: (§1)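 Rats of 150–200 g, six per group. Oral dosing at 10 mg/kg as a suspension; controls receive 1% carboxymethylcellulose. After 30 min, 0.1 mL of 1% w/v carrageenan is injected into the left hind paw. Paw volume is measured by mercury displacement. Inhibition = (1 − Vt/Vc) × 100 from edema volumes; mean ± SEM.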

Pseudomonas aeruginosa = assay: Antibacterial activity against Pseudomonas aeruginosa MTCC 424 after 24 hrs by tube dilution method; format: functional; details: MTCC 424, 24 h
Method in brief: (§2)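 Tube dilution in Mueller-Hinton broth at pH 7.4. Two-fold serial dilutions from 1000 to 0.97 in 10% DMSO, with a DMSO-only inoculated control. Inoculum matched visually to a McFarland standard of about 1.5 × 10⁸ cells/mL. Incubation at 37 ± 1 °C for 24 h. MIC is the lowest concentration giving no growth; duplicate determinations, averaged.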

Escherichia coli = assay: Antibacterial activity against Escherichia coli MTCC 4351 after 24 hrs by tube dilution method; format: functional; details: MTCC 4351, 24 h; method in brief: as §2
Rattus norvegicus [2] = assay: Antiinflammatory activity in rat assessed as inhibition of carrageenan-induced paw edema at 10 mg/kg, po administered 30 mins prior to carrageenan-challenge after 1 hr relative to vehicle-treated control; format: functional; method in brief: as §1
Staphylococcus aureus = assay: Antibacterial activity against Staphylococcus aureus MTCC 3160 after 24 hrs by tube dilution method; format: functional; details: MTCC 3160, 24 h; method in brief: as §2
Aspergillus niger = assay: Antifungal activity against Aspergillus niger MTCC 282 after 48 hrs by tube dilution method; format: functional; details: MTCC 282, 48 h
Method in brief: (§3)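 Tube dilution in Sabouraud dextrose broth at pH 7.4. Two-fold serial dilutions from 1000 to 0.97 in 10% DMSO, with a solvent control. Inoculum matched visually to a McFarland standard of about 1.5 × 10⁸ cells/mL. Incubation at 25 ± 1 °C for 48 h. MIC is the tube showing no fungal growth; duplicate determinations, averaged.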

Mus musculus = assay: Analgesic activity in mouse assessed as inhibition of acetic-acid induced writhing at 10 mg/kg administered 15 mins prior to acetic acid-challenge measured for 15 mins relative to vehicle-treated control; format: functional
Method in brief: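 Mice, at least six per group. Test compounds given at 10 mg/kg; acetic acid solution given 15 min later. Writhing is scored as abdominal contractions, trunk twists and hind-limb extensions. Percent inhibition of pain = (1 − Vt/Vc) × 100, where Vt and Vc are mean writhing counts in the treated and control groups.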

Rattus norvegicus [3] = assay: Antiinflammatory activity in rat assessed as inhibition of carrageenan-induced paw edema at 10 mg/kg, po administered 30 mins prior to carrageenan-challenge after 3 hrs relative to vehicle-treated control; format: functional; method in brief: as §1
Candida albicans = assay: Antifungal activity against Candida albicans MTCC 183 after 48 hrs by tube dilution method; format: functional; details: MTCC 183, 48 h; method in brief: as §3
Rattus norvegicus [4] = assay: Antiinflammatory activity in rat assessed as inhibition of carrageenan-induced paw edema at 10 mg/kg, po administered 30 mins prior to carrageenan-challenge after 4 hrs relative to vehicle-treated control; format: functional; method in brief: as §1
Bacillus subtilis = assay: Antibacterial activity against Bacillus subtilis MTCC 441 after 24 hrs by tube dilution method; format: functional; details: MTCC 441, 24 h; method in brief: as §2
Rattus norvegicus [5] = assay: Ulcerogenic activity in Wistar albino rat assessed as ulcer index at 10 mg/kg, ip administered QD for 3 days; format: toxicity, organism-based; parameters: dose 10 mg/kg, route intraperitoneal; details: in vivo, 72 h
Method in brief: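 Wistar rats of either sex, 150–200 g, six per group. Given 10 mg/kg ip once daily for 3 days; controls receive 10% v/v Tween 80. Fasted 36 h, then pylorus ligated on day 4. Killed 4 h after ligation; stomach opened along the greater curvature and ulcer index scored; mean ± SEM.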

Structure (SMILES) | MIC (Pseudomonas aeruginosa) | MIC (Escherichia coli) | MIC (Staphylococcus aureus) | MIC (Aspergillus niger) | MIC (Candida albicans) | MIC (Bacillus subtilis) | inhibition in vivo at 10 mg/kg (Rattus norvegicus [1]) | inhibition in vivo at 10 mg/kg (Rattus norvegicus [2]) | inhibition in vivo at 10 mg/kg (Mus musculus) | inhibition in vivo at 10 mg/kg (Rattus norvegicus [3]) | inhibition in vivo at 10 mg/kg (Rattus norvegicus [4]) | UI (Rattus norvegicus [5])
CN(C)c1ccc(C2CC(C3C(=O)c4ccccc4C3=O)=NC(=O)N2)cc1 (stereo not drawn) | 62.5 µg/mL (≈ 173 µM) | 125 µg/mL (≈ 346 µM) | 125 µg/mL (≈ 346 µM) | 500 µg/mL (≈ 1380 µM) | 500 µg/mL (≈ 1380 µM) | 125 µg/mL (≈ 346 µM) | 29% | 15% | 52% | 20% | 16% | 
COc1ccc(C2CC(C3C(=O)c4ccccc4C3=O)=NC(=O)N2)cc1 (stereo not drawn) | 250 µg/mL (≈ 718 µM) | 250 µg/mL (≈ 718 µM) | 500 µg/mL (≈ 1440 µM) | 250 µg/mL (≈ 718 µM) | 250 µg/mL (≈ 718 µM) | 125 µg/mL (≈ 359 µM) | 21% | 22% | 31% | 22% | 10% | 
COc1ccc2c(c1)c(CC(=O)O)c(C)n2C(=O)c1ccc(Cl)cc1 [INDOMETHACIN] |  |  |  |  |  |  | 48% | 23% | 55% | 39% | 34% | 1.7
O=C1N=C(C2C(=O)c3ccccc3C2=O)CC(c2ccco2)N1 (stereo not drawn) | 500 µg/mL (≈ 1620 µM) | 31.2 µg/mL (≈ 101 µM) | 62.5 µg/mL (≈ 203 µM) | 62.5 µg/mL (≈ 203 µM) | 62.5 µg/mL (≈ 203 µM) | 31.2 µg/mL (≈ 101 µM) | 25% | 18% | 25% | 20% | 7% | 
O=C1N=C(C2C(=O)c3ccccc3C2=O)CC(c2ccccc2O)N1 (stereo not drawn) | 125 µg/mL (≈ 374 µM) | 500 µg/mL (≈ 1500 µM) | 125 µg/mL (≈ 374 µM) | 500 µg/mL (≈ 1500 µM) | 250 µg/mL (≈ 748 µM) | 250 µg/mL (≈ 748 µM) | 22% | 24% | 37% | 19% | 16% | 

Continued by falling MIC (Pseudomonas aeruginosa), values first:

MIC (Pseudomonas aeruginosa) | MIC (Escherichia coli) | MIC (Staphylococcus aureus) | MIC (Aspergillus niger) | MIC (Candida albicans) | MIC (Bacillus subtilis) | Structure (SMILES) | inhibition in vivo at 10 mg/kg (Rattus norvegicus [1]) | inhibition in vivo at 10 mg/kg (Rattus norvegicus [2]) | inhibition in vivo at 10 mg/kg (Mus musculus) | inhibition in vivo at 10 mg/kg (Rattus norvegicus [3]) | inhibition in vivo at 10 mg/kg (Rattus norvegicus [4]) | UI (Rattus norvegicus [5])
250 µg/mL (≈ 726 µM) | 125 µg/mL (≈ 363 µM) | 62.5 µg/mL (≈ 181 µM) | 250 µg/mL (≈ 726 µM) | 250 µg/mL (≈ 726 µM) | 125 µg/mL (≈ 363 µM) | O=C1N=C(C2C(=O)c3ccccc3C2=O)CC(/C=C/c2ccccc2)N1 (stereo not drawn) | 32% | 17% | 16% | 18% | 16% | 
250 µg/mL (≈ 688 µM) | 250 µg/mL (≈ 688 µM) | 125 µg/mL (≈ 344 µM) | 125 µg/mL (≈ 344 µM) | 500 µg/mL (≈ 1380 µM) | 250 µg/mL (≈ 688 µM) | O=C1N=C(C2C(=O)c3ccccc3C2=O)CC(c2cccc([N+](=O)[O-])c2)N1 (stereo not drawn) | 36% | 27% | 36% | 21% | 12% | 
125 µg/mL (≈ 393 µM) | 62.5 µg/mL (≈ 196 µM) | 125 µg/mL (≈ 393 µM) | 500 µg/mL (≈ 1570 µM) | 500 µg/mL (≈ 1570 µM) | 250 µg/mL (≈ 785 µM) | O=C1N=C(C2C(=O)c3ccccc3C2=O)CC(c2ccccc2)N1 (stereo not drawn) | 33% | 20% | 31% | 21% | 11% | 
